This note sets out measurements from BindingDB's records for doi:10.1016/j.ejmech.2013.06.039 (University of Salerno, 2013).

The target of assay [1] is T1, Polyunsaturated fatty acid 5-lipoxygenase (Homo sapiens, UniProt P09917).
T1 sequence (P09917 whole entry): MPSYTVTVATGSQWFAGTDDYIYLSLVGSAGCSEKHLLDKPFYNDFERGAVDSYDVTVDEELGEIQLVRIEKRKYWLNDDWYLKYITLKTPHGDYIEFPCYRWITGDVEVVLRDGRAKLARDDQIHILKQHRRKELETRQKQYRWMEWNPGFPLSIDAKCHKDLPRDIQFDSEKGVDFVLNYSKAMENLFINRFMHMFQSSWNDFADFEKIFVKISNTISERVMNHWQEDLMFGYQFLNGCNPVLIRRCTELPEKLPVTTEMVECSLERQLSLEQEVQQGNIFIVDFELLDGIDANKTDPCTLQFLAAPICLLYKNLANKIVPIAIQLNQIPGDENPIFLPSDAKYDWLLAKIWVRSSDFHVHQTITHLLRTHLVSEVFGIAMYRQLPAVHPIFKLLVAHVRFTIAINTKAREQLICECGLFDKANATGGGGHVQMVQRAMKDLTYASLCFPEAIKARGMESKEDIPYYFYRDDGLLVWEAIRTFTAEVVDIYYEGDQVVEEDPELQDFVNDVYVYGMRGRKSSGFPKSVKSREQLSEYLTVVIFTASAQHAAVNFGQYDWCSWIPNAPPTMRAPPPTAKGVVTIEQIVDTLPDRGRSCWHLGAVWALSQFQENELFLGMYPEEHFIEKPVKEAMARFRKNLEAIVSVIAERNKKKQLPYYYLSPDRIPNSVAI
In words: Inhibition of human recombinant 5-LO expressed in Escherichia coli BL21 using arachidonic acid as substrate after 10 mins. The method, boiled down:
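Purified 5-LO was diluted in PBS/EDTA and pre-incubated with compound for 5–10 min at 4 °C, then pre-warmed for 30 s at 37 °C. The reaction was started with 2 mM CaCl₂ plus AA, run 10 min at 37 °C and stopped with ice-cold methanol. Products were analysed by HPLC.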

For assay [2], the target named is T1, Polyunsaturated fatty acid 5-lipoxygenase. Kind of assay: Inhibition of 5-LO in human PMNL using arachidonic acid as substrate preincubated for 15 mins. The method, boiled down: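 PMNL were isolated from buffy coats by dextran sedimentation, Nycoprep centrifugation and hypotonic lysis of erythrocytes, then resuspended in PBS pH 7.4 with 1 mg/mL glucose and 1 mM CaCl₂. Cells were pre-incubated with compound for 15 min at 37 °C, then stimulated with A23187 plus AA for 10 min at 37 °C. 15-LO comes from eosinophils and 12-LO from adhering platelets in the preparation. After methanol/HCl stop and PGB₁ addition, metabolites were extracted and quantified by HPLC. Mean ± S.E.M., n = 3–4.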

Consider `COC1=CC(=O)C(=O)C(Cc2ccc3ccccc3c2)C1=O` (stereo not drawn), for which the IC50 in assay [1] and in assay [2] was more than 10 µM throughout.
`O=C1C=C(Cc2ccccc2)C(=O)CC1=O`: the concentration for half-maximal inhibition (IC50) in assay [1] and in assay [2] was more than 10 µM each time.
As for `O=C1CC(=O)C(=O)C(CC2CCCCC2)C1=O`, the IC50 in assay [1] and in assay [2] was more than 10 µM in each case.
`COC1=CC(=O)C(=O)C(Cc2ccccc2)C1=O` (stereo not drawn): the IC50 in assay [1] and in assay [2] was more than 10 µM in each case.
